Results reported in ChEMBL document CHEMBL4130635, “2,4-Diaminoquinazolines as Dual Toll-like Receptor (TLR) 7/8 Modulators for the Treatment of Hepatitis B Virus” (J Med Chem, 2018).

How the values were obtained:
[1] = Cmax in C57BL/6J mouse plasma at 1 mg/kg, po by LC-MS analysis; assay type: ADME, organism-based; parameters: dose 1 mg/kg, route oral
In short: (§1)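 Healthy C57BL/6 mice, groups of 15, given a single oral dose (0.3, 1, 3, 10 or 30 mg/kg) in 20% HP-β-CD. Blood drawn at 0.5 h. Three mice per group sacrificed at 0.5, 1, 2, 4 or 7 h, and compound in plasma and liver measured by LC−MS. Values rounded to whole numbers.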

Plasma [2] = assay: Proinflammatory activity in C57BL/6J mouse plasma assessed as CXCL-1 levels at 3 mg/kg, po by multiplex assay (reference value: 230 pg/ml); assay type: functional
[3] = Cmax in C57BL/6J mouse plasma at 10 mg/kg, po by LC-MS analysis; assay type: ADME, organism-based; parameters: dose 10 mg/kg, route oral; in short: as §1
Liver [4] = assay: Anti-inflammatory activity in C57BL/6J mouse liver assessed as IL-10 levels at 3 mg/kg, po by multiplex assay (reference value: 2 pg/g); assay type: functional
In short: (§2)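 Single oral gavage in 20% HP-β-CD to healthy C57BL/6 mice, groups of 15 at 0.3, 1, 3, 10 or 30 mg/kg. Three mice per group sacrificed at 0.5, 1, 2, 4 or 7 h. Plasma and liver cytokines by multiplex, maximum level reported, rounded to nearest multiple of 5.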

Plasma [5] = assay: Effect on cytokine profile in C57BL/6J mouse plasma assessed as IFNgamma levels at 1 mg/kg, po by multiplex assay; assay type: functional, organism-based; in short: as §2
Liver [6] = assay: Proinflammatory activity in C57BL/6J mouse liver assessed as IL-6 levels at 3 mg/kg, po by multiplex assay (reference value: 10 pg/g); assay type: functional
Liver [7] = assay: Anti-inflammatory activity in C57BL/6J mouse liver assessed as IL-10 levels at 30 mg/kg, po by multiplex assay (reference value: 2 pg/g); assay type: functional; in short: as §2
Cynomolgus monkey [8] = assay: Effect on cytokine profile in cynomolgus monkey plasma assessed as IL-12P70 levels at 1 mg/kg, po after 24 hrs by Luminex assay (reference value: 2.17 pg/ml); assay type: functional, organism-based; conditions: Macaca fascicularis
In short: (§3)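 Healthy cynomolgus monkeys given single oral doses of 1, 3, 9 and 30 mg/kg, with a 2-week wash-out planned between doses. Systemic cytokine levels in plasma were sampled at 0.5, 1, 2, 4, 9 and 24 h postdose.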

Cynomolgus monkey [9] = assay: Induction of ISG response in cynomolgus monkey plasma assessed as upregulation of Mx1 mRNA expression at 1 mg/kg, po after 24 hrs by Fluidigm RT-qPCR analysis (reference value: 1); assay type: functional, Macaca fascicularis
In short: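 Cynomolgus monkeys, single oral doses of 1, 3, 9 and 30 mg/kg with a planned 2-week wash-out between doses. Systemic ISG (ISG15, Mx1, OAS1) mRNA was measured by Fluidigm RT-qPCR at 1, 2, 4, 8 and 24 h postdose.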

[10] = AUC (0 to last) in cynomolgus monkey plasma at 30 mg/kg, po by LC-MS analysis; assay type: ADME, organism-based, Macaca fascicularis; parameters: dose 30 mg/kg, route oral, time 0 - last
In short: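 Healthy cynomolgus monkeys received single oral doses of 1, 3, 9 and 30 mg/kg, with a 2-week wash-out between doses. Systemic compound concentrations were measured by LC–MS at 0.25, 0.5, 1, 2, 4, 8 and 24 h postdose.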

Cynomolgus monkey [11] = assay: Upregulation of Tlr7 expression in cynomolgus monkey plasma at 30 mg/kg, po after 24 hrs by Fluidigm RT-qPCR analysis (reference value: 1.8); assay type: functional, Macaca fascicularis
Liver [12] = assay: Proinflammatory activity in C57BL/6J mouse liver assessed as TNFalpha levels at 3 mg/kg, po by multiplex assay (reference value: 15 pg/g); assay type: functional
[13] = AUC in Sprague-Dawley rat at 10 mg/kg, po; assay type: ADME, organism-based; conditions: in vivo
In short: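 Male Sprague-Dawley rats were given 10 mg/kg orally as a solution. Compound was sampled from the portal vein, the systemic circulation and the liver.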

[14] = Cmax in C57BL/6J mouse liver at 30 mg/kg, po by LC-MS analysis; assay type: ADME, organism-based; parameters: dose 30 mg/kg, route oral; in short: as §1
Plasma [15] = assay: Proinflammatory activity in C57BL/6J mouse plasma assessed as IL-6 levels at 1 mg/kg, po by multiplex assay (reference value: 505 pg/ml); assay type: functional
Plasma [16] = assay: Effect on cytokine profile in C57BL/6J mouse plasma assessed as IFNgamma levels at 30 mg/kg, po by multiplex assay; assay type: functional; in short: as §2
D(1A) dopamine receptor = D(1A) dopamine receptor (Homo sapiens, UniProt P21728); assay: Inhibition of dopamine D1 receptor (unknown origin)
Liver [17] = assay: Effect on cytokine profile in C57BL/6J mouse liver assessed as IFNgamma levels at 10 mg/kg, po by multiplex assay; assay type: functional; in short: as §2
[18] = Metabolic stability in human liver microsomes assessed as compound metabolized at 1 uM after 15 mins; assay type: ADME, microsome; conditions: read-out: Drug metabolism
In short: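 Mouse (M) or human (H) liver microsomes incubated with compound at 1 μM; percent metabolized after 15 min.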

[19] = target: Voltage-gated inwardly rectifying potassium channel KCNH2 (Homo sapiens, UniProt Q12809); assay: Inhibition of radioligand binding to human ERG expressed in HEK293 cell membranes by scintillation counting method
[20] = target: Alpha-1A adrenergic receptor; assay: Inhibition of alpha-1A adrenergic receptor (unknown origin)
Plasma [21] = assay: Proinflammatory activity in C57BL/6J mouse plasma assessed as IL-1beta levels at 10 mg/kg, po by multiplex assay (reference value: 60 pg/ml); assay type: functional
Liver [22] = assay: Proinflammatory activity in C57BL/6J mouse liver assessed as CXCL-1 levels at 30 mg/kg, po by multiplex assay (reference value: 25 pg/g); assay type: functional
Cynomolgus monkey [23] = assay: Induction of IFNalpha levels in cynomolgus monkey plasma at 30 mg/kg, po after 24 hrs by ELISA; assay type: functional, Macaca fascicularis; in short: as §3
Cynomolgus monkey [24] = assay: Plasma concentration in cynomolgus monkey at 30 mg/kg, po by LC-MS analysis; assay type: ADME, organism-based, Macaca fascicularis; conditions: in vivo
[25] = AUC (0 to last) in C57BL/6J mouse plasma at 30 mg/kg, po by LC-MS analysis; assay type: ADME, organism-based; parameters: dose 30 mg/kg, time 0 - last, route oral
In short: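 Healthy C57BL/6 mice were dosed once by mouth at 0.3, 1, 3, 10 or 30 mg/kg in 20% HP-β-CD, in groups of 15 per dose. Three mice per group were sacrificed at 0.5, 1, 2, 4 or 7 h, and plasma and liver compound levels were measured by LC–MS. Values were rounded to whole numbers.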

Plasma [26] = assay: Upregulation of IP-10 mRNA expression levels in C57BL/6J mouse plasma at 1 mg/kg, po by RT-qPCR analysis (reference value: 1); assay type: functional
Plasma [27] = assay: Effect on cytokine profile in C57BL/6J mouse plasma assessed as IFNgamma levels at 10 mg/kg, po by multiplex assay; assay type: functional; in short: as §2
Cynomolgus monkey [28] = assay: Effect on cytokine profile in cynomolgus monkey plasma assessed as IL-15 levels at 9 mg/kg, po after 24 hrs by Luminex assay (reference value: 20 pg/ml); assay type: functional, Macaca fascicularis; in short: as §3
[29] = Permeability of the compound in porcine LLC-PK1 cells expressing MDR1 at 1 uM by LC-MS/MS analysis; assay type: ADME, cell-based, Sus scrofa; conditions: pig, llc-pk1, 1 µM
[30] = Cmax in Sprague-Dawley rat plasma at 10 mg/kg, po; assay type: ADME, organism-based; parameters: dose 10 mg/kg, route oral
In short: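 Male Sprague-Dawley rats given 10 mg/kg po as a solution. Compound measured in portal vein, systemic plasma and liver. Cmax taken from concentration–time profiles.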

Voltage-gated inwardly rectifying potassium channel KCNH2, sequence (Q12809 whole entry): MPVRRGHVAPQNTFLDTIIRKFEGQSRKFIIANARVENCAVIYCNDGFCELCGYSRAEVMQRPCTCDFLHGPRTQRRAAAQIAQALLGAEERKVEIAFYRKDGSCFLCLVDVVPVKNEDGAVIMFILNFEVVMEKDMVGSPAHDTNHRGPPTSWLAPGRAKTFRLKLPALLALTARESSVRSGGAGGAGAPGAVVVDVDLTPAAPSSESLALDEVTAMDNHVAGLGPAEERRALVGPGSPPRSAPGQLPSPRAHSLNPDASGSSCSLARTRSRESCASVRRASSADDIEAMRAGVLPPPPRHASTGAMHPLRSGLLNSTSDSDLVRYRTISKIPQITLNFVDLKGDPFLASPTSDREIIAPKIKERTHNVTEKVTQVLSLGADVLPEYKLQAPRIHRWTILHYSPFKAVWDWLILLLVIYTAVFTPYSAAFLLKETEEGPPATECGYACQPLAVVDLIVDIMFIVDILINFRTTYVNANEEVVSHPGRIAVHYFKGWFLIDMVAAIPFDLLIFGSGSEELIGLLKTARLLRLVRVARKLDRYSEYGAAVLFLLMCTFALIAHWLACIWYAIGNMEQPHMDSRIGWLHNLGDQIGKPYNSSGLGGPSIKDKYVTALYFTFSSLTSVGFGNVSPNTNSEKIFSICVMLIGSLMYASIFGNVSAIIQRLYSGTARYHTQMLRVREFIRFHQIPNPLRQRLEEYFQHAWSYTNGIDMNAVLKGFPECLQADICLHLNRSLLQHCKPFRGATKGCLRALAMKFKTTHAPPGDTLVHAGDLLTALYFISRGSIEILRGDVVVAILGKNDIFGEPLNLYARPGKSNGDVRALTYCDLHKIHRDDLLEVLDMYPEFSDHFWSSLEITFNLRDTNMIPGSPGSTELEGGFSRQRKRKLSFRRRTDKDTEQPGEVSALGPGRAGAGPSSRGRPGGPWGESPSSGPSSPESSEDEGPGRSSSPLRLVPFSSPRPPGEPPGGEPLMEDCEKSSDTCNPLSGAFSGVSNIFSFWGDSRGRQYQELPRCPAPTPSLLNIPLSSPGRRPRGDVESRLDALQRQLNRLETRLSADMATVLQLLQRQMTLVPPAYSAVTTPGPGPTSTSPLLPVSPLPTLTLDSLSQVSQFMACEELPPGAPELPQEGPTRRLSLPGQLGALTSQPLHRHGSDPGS
D(1A) dopamine receptor, sequence (P21728 whole entry): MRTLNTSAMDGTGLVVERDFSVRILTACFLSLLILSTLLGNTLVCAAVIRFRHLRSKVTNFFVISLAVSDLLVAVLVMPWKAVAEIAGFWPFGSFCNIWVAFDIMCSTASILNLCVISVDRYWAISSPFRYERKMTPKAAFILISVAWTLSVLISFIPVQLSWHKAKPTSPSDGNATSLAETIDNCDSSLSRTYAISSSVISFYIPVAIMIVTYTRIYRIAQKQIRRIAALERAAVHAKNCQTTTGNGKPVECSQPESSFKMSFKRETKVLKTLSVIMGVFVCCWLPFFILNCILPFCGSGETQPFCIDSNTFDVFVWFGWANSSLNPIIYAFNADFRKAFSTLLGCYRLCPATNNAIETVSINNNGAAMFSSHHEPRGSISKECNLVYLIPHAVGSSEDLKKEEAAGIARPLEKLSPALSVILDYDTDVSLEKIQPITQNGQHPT

CCC[C@@H](CCO)Nc1nc(N)nc2c(F)cccc12
Cmax [1]: 9 ng/mL | Activity (Plasma [2]): >10000 pg/mL | Cmax [3]: 148 ng/mL | Activity (Liver [4]): 1355 pg/g | Activity (Plasma [5]): Below limit of detection | Activity (Liver [6]): 3225 pg/g | Activity (Liver [7]): 5185 pg/g | Activity (Cynomolgus monkey [8]): Below limit of detection | fold change (FC) (Cynomolgus monkey [9]): 40 | AUC(0-t) [10]: 5200 ng·h/mL | fold change (FC) (Cynomolgus monkey [11]): 4.2 | Activity (Liver [12]): 2865 pg/g | AUC [13]: 49 ng·h/mL | Cmax [14]: 7610 ng/g | Activity (Plasma [15]): 1150 pg/mL | Activity (Plasma [16]): 1010 pg/mL | IC50 (D(1A) dopamine receptor): > 10 µM | Activity (Liver [17]): 430 pg/g | metabolised at 0.25 h, 1 µM [18]: 43% | IC50 [19]: > 10 µM | IC50 [20]: > 10 µM | Activity (Plasma [21]): 55 pg/mL | Activity (Liver [22]): >83333 pg/g | Activity (Cynomolgus monkey [23]): >51200 pg/mL | Cp (Cynomolgus monkey [24]): 160 ng/mL | AUC(0-t) [25]: 679 ng·h/mL | fold change (FC) (Plasma [26]): 845 | Activity (Plasma [27]): 295 pg/mL | Activity (Cynomolgus monkey [28]): 75 pg/mL | permeability [29]: Permeable | Cmax [30]: 16 ng/mL
